The source of these data is the array DNA melting data of Ke et al. (doi:10.1101/2024.01.08.574731).

Data set [1] is described as follows: folding enthalpy; higher = less favourable; fluorescence melt of hairpins on a sequencing array, two-state fit. The note with it: sodium 0.088 M. In a few lines:
(§1)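 Folding enthalpy and melting temperature were estimated with bootstrapped two-state fits and combined across four replicates by inverse-variance weighting, with fitted temperatures raised by 9.35 °C to match UV melts. The data were Cy3 fluorescence of library hairpins, with annealed Cy3 and quencher oligos, on a sequenced MiSeq flow cell in 50 mM Na-HEPES pH 8.0, 25 mM NaCl, imaged in 2.5 °C steps up to 60 °C and normalised to pre-quench Cy3 and control constructs.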

The nature of data set [2]: melting temperature; fluorescence melt of hairpins on a sequencing array, two-state fit, raised by 9.35 °C to match UV melts. The note with it: sodium 0.088 M. The procedure, abridged: as §1

Consider GCGGACGAAAGTCTTCGC ((((((....)))..))), for which, in data set [1], the folding enthalpy is -23.4 kcal/mol. Also, the Tm in data set [2] is 45.9 °C.
The matching figures for GTATAAGGAAACTTGTAC (((.(((....))).))): -17.1 kcal/mol and 31.5 °C.
On to GCTACCGGAAACGGTGGC ((.((((....)))).)), for which the folding enthalpy in data set [1] is -33.8 kcal/mol. Also, the Tm in data set [2] amounted to 60 °C.
Taken in the same sequence, the figures for GATGCCCGAAAGGGAATC (((.(((....))).))) were -37.9 kcal/mol and 53.9 °C.
Taken in the same sequence, the figures for GGACAGAAATGTCC (((((....))))) were -25.9 kcal/mol and 53.2 °C.
Taken in the same sequence, the figures for GACAGGCGAAAGCCGTC (((.(((....)))))) were -11.3 kcal/mol and 64.9 °C.
Turning to GTTGGAGGAAACTTCGAC ((.(.((....)).).)), the folding enthalpy in data set [1] was -24.3 kcal/mol. In addition, the Tm in data set [2] turned out to be 34.2 °C.
Taken in the same sequence, the figures for GTTGAAGGAAACTTCAAC (((((((....))))))) were -51.5 kcal/mol and 54.2 °C.
On to GGGTGGGCGAAAGCCCCC (((..(((....)))))), for which, in data set [1], the folding enthalpy was -12 kcal/mol. Also, the Tm in data set [2] was 54.5 °C.
Taken in the same sequence, the figures for GGGACCGGAAACAGTCCC (((((.(....).))))) were -34.5 kcal/mol and 49.4 °C.
The matching figures for GTGTTGGGAAACCGACAC ((((.((....)).)))): -45.5 kcal/mol and 53.6 °C.
The matching figures for GCTATGGGAAACTGTAGC ((((..(....)..)))): -25.2 kcal/mol and 36 °C.
As for GATCTTACTCAAGATC ((((((....)))))), in data set [1], the folding enthalpy was -33.5 kcal/mol. The Tm in data set [2] is 42.3 °C.
The matching figures for GGCCACGAAAGTGCGCC ((((((....))).))): -32.8 kcal/mol and 63.6 °C.
Taken in the same sequence, the figures for GGTCTACCGAAAGGTACC (((..(((....)))))) were -11 kcal/mol and 29.1 °C.
The matching figures for GATTGGGCGAAAGCCATC (((..(((....)))))): -8.31 kcal/mol and 26.8 °C.
For GGTGACGGAAACGTTACC (((.(((....))).))), the folding enthalpy in data set [1] is -38.5 kcal/mol. Further, the Tm in data set [2] was determined as 53 °C.
In the case of GAGGGCGAAAGCCGCCTC ((((((....)))..))), in data set [1], the folding enthalpy was -9.67 kcal/mol. Moreover, the Tm in data set [2] came out at 36.3 °C.
The matching figures for GGTTTCGAAAGAAGTACC ((((((....)))..))): -12.7 kcal/mol and 29.8 °C.
Taken in the same sequence, the figures for GGGAACCGAAAGGTACCC (((.(((....))).))) were -34.5 kcal/mol and 58.6 °C.
Consider GCGTTGCGAAAGCTTCGC (((..((....))..))), for which, in data set [1], the folding enthalpy was -14.3 kcal/mol. The Tm in data set [2] came to 64 °C.
Turning to GTATCCGAAAGGAAATAC ((((((....)))..))), in data set [1], the folding enthalpy is -16.8 kcal/mol. The Tm in data set [2] was found to be 31 °C.
Taken in the same sequence, the figures for GATGGTGGAAACGCTATC (((.(.(....).).))) were -16.2 kcal/mol and 31.3 °C.
Taken in the same sequence, the figures for GATCTGTTTACAGATC ((((((....)))))) were -44.4 kcal/mol and 58.6 °C.
Taken in the same sequence, the figures for GGTATCCGAAAGGAAACC (((.(((....))).))) were -31.9 kcal/mol and 48.8 °C.
Regarding GTCTGCCGAAAGGCCGAC (((.(((....))).))), the folding enthalpy in data set [1] is -25.6 kcal/mol. The Tm in data set [2] was 54.1 °C.
Taken in the same sequence, the figures for GATCAATGAATTGATC ((((((....)))))) were -34.6 kcal/mol and 46.3 °C.
The matching figures for GACGCCGAAAGGCCGTC ((((((....))).))): -18.7 kcal/mol and 61.4 °C.
As for GATCTTGAGGAAGATC ((((((....)))))), in data set [1], the folding enthalpy is -24.9 kcal/mol. Besides, the Tm in data set [2] was 36.8 °C.
The matching figures for GATCTCAGTTGAGATC ((((((....)))))): -34.5 kcal/mol and 54.2 °C.
For the sequence GCTATCGAAAGATAGAGC ((((((....)))..))), the folding enthalpy in data set [1] is -23.4 kcal/mol. Further, in data set [2], the Tm was found to be 42.7 °C.
The matching figures for GCGTCCGAAAGGAGCGC ((((((....))).))): -22.9 kcal/mol and 66.8 °C.
Taken in the same sequence, the figures for GTAGAAGGAAACTTCTGC (.(((((....))))).) were -23.1 kcal/mol and 39 °C.
Taken in the same sequence, the figures for GATCGTTTGACGATC ((((((...)))))) were -24.6 kcal/mol and 55.5 °C.
On to GGTTTCGAAAGAAACC ((((((....)))))), for which the folding enthalpy in data set [1] is -40.8 kcal/mol. Besides, the Tm in data set [2] came to 64.2 °C.
Regarding GCAATGGGAAACCACTGC (((.(((....))).))), the folding enthalpy in data set [1] was -28.6 kcal/mol. In addition, in data set [2], the Tm is 39.1 °C.
Taken in the same sequence, the figures for GCGCAGCGAAAGCTCGGC ((..(((....)))..)) were -7.59 kcal/mol and 40.3 °C.
